Calls of active or inactive are those of the source. The rule behind the calls is not given here.
What was measured:
[1] = Photostability of the compound in acetonitrile assessed as compound degradation irradiated with 90 mW/cm2 light; assay type: physicochemical
[2] = Drug uptake in endoplasmic reticulum of human HeLa cells at 5 uM incubated for 2 hrs under dark condition by ER tracker green dye based laser confocal microscopic analysis; assay type: ADME, subcellular
Procedure, shortened: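 HeLa cells adhered overnight on glass-bottom dishes and were loaded with 5 μM compound in the dark for 2 h. After PBS washes, cells were stained with Mito-Tracker Green FM 250 nM for 30 min, Lyso-Tracker Green 160 nM for 30 min, or ER-Tracker Green 2 μM for 45 min. Confocal imaging: trackers excited at 488 nm, collected 500–560 nm; compound excited at 633 nm, collected 650–740 nm.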

[3] = Absorption property of the compound in isopropanol assessed as absorption coefficient by UV-visible spectrophotometric method; assay type: physicochemical
Procedure, shortened: (§1)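 Electronic absorption spectra recorded by UV-visible spectrophotometry at room temperature. Solvents were chloroform, isopropanol, acetonitrile, DMF, and PBS buffer containing 1% Cremophor EL/1,2-propanediol (10:3, v:v). Chloroform data were referenced to the non-halogenated parent dye.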

[4] = Stability of the compound in acetonitrile assessed as compound degradation under dark condition; assay type: physicochemical
MCF7 = test: Phototoxicity against human MCF7 cells assessed as reduction in cell viability preincubated for 3 hrs followed by 54 J/cm2 light irradiation and measured after 24 hrs by MTT assay; assay type: functional, cell-based; conditions: MCF7, light or radiation study
Procedure, shortened: (§2)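 PS formulated in PBS containing Cremophor EL/1,2-propanediol (10:3, v:v) after THF removal, filtered, with concentration confirmed by UV-Vis. Cells were grown in DMEM with 10% FBS and seeded at 3×10^3 per well overnight. They were incubated with PS for 3 h, irradiated at λ > 590 nm, kept 24 h at 37 °C, then given MTT (0.5 mg/mL, 4 h) with DMSO solubilization and A490 read-out.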

[5] = Photostability of the compound in isopropanol assessed as compound degradation irradiated with 90 mW/cm2 light; assay type: physicochemical
HeLa [6] = test: Induction of apoptosis in human HeLa cells assessed as viable cells at 40 nM preincubated for 3 hrs followed by 54 J/cm2 light irradiation and measured after 24 hrs by Annexin-V-FITC/propidium iodide staining based flow cytometry (reference value: 90.74%); assay type: functional; conditions: light or radiation study, read-out: Activity
Procedure, shortened: (§3)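 HeLa cells in six-well plates were exposed to compound for 3 h, irradiated (λ > 590 nm), and incubated 24 h at 37 °C. Cells were then harvested, washed with PBS, and stained with annexin V-FITC/PI for 20 min at room temperature before immediate flow cytometry. Untreated, unirradiated cells served as control.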

HeLa [7] = test: Induction of apoptosis in human HeLa cells assessed as viable cells at 200 nM preincubated for 3 hrs followed by 27 J/cm2 light irradiation and measured after 24 hrs by Annexin-V-FITC/propidium iodide staining based flow cytometry (reference value: 90.74%); assay type: functional; conditions: light or radiation study, read-out: Activity; procedure, shortened: as §3
HeLa [8] = test: Induction of apoptosis in human HeLa cells assessed as viable cells at 200 nM preincubated for 3 hrs followed by 54 J/cm2 light irradiation and measured after 24 hrs by Annexin-V-FITC/propidium iodide staining based flow cytometry (reference value: 90.74%); assay type: functional; conditions: light or radiation study, read-out: Activity; procedure, shortened: as §3
[9] = Drug uptake in human HeLa cells xenografted Balb/c nu/nu mouse heart at 2 mg/kg, iv measured after 3 hrs by fluorescence imaging analysis; assay type: ADME, organism-based; conditions: in vivo
Procedure, shortened: (§4)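 Female Balb/c nu/nu mice bore subcutaneous HeLa tumors (5×10^6 cells, right back) and received 2 mg/kg via tail vein. Living mice were imaged under isoflurane at time points (ex 680/em 720 nm, 1 s exposure). At set times mice were euthanized and heart, liver, spleen, lungs, kidneys and tumor imaged ex vivo; ROI quantified, mean ± SD, n = 3.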

[10] = Induction of singlet oxygen generation in isopropanol assessed as relative rate of DPBF degradation to MB at 1 uM irradiated with 90 mW/cm2 halogen light; assay type: functional
Procedure, shortened: (§5)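 Singlet oxygen generation measured with 1,3-diphenylisobenzofuran (DPBF) as scavenger. The decrease in DPBF absorbance at 411 nm was monitored over time during light irradiation, and the photodegradation rate was calculated.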

HeLa [11] = test: Induction of apoptosis in human HeLa cells assessed as late apoptotic cells at 40 nM preincubated for 3 hrs followed by 54 J/cm2 light irradiation and measured after 24 hrs by Annexin-V-FITC/propidium iodide staining based flow cytometry (reference value: 5.92%); assay type: functional; procedure, shortened: as §3
[12] = Drug uptake in human HeLa cells xenografted Balb/c nu/nu mouse tumor at 2 mg/kg, iv measured after 3 hrs by fluorescence imaging analysis; assay type: ADME, organism-based, Neoplasm; conditions: in vivo; procedure, shortened: as §4
HeLa [13] = test: Induction of apoptosis in human HeLa cells assessed as early apoptotic cells at 200 nM preincubated for 3 hrs followed by 27 J/cm2 light irradiation and measured after 24 hrs by Annexin-V-FITC/propidium iodide staining based flow cytometry (reference value: 0.54%); assay type: functional; procedure, shortened: as §3
HeLa [14] = test: Induction of apoptosis in human HeLa cells assessed as late apoptotic cells at 200 nM preincubated for 3 hrs followed by 27 J/cm2 light irradiation and measured after 24 hrs by Annexin-V-FITC/propidium iodide staining based flow cytometry (reference value: 5.92%); assay type: functional; procedure, shortened: as §3
[15] = Induction of singlet oxygen generation in PBS containing 1% Cremophor EL/1,2-propanediol (10:3, v:v) system assessed as relative rate of DPBF degradation to MB at 1 uM irradiated with 90 mW/cm2 halogen light; assay type: functional; procedure, shortened: as §5
[16] = Dark toxicity in human SW480 cells assessed as reduction in cell viability after 3 hrs by MTT assay; assay type: cell-based
HeLa [17] = test: Induction of reactive oxygen species generation in human HeLa cells at 2.5 uM incubated for 3 hrs prior to H2DCFDA addition for 20 mins followed by 54 J/cm2 light irradiation by microplate reader analysis relative to dark treated cells; assay type: functional
Procedure, shortened: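 HeLa cells were exposed to 0.004, 0.02, 0.10, 0.5 or 2.5 μM for 3 h, washed, and loaded with H2DCFDA 10 μM in PBS for 20 min at 37 °C. After washing, cells in PBS were irradiated with 54 J/cm² (λ > 590 nm) or kept dark. Fluorescence was read by confocal microscopy and by plate reader (ex 485/em 538 nm).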

HeLa [18] = test: Phototoxicity against human HeLa cells assessed as reduction in cell viability at 125 nM preincubated for 2 hrs followed by 5.4 to 108 J/cm2 light irradiation and measured after 24 hrs by MTT assay; assay type: functional, cell-based
HeLa [19] = test: Phototoxicity against human HeLa cells assessed as reduction in cell viability preincubated for 3 hrs followed by 54 J/cm2 light irradiation and measured after 24 hrs by MTT assay; assay type: functional, cell-based; conditions: light or radiation study; procedure, shortened: as §2
[20] = Photostability of the compound in N,N-dimethylformamide assessed as compound degradation irradiated with 90 mW/cm2 light; assay type: physicochemical
[21] = Absorption property of the compound in chloroform assessed as hypsochromic shift by measuring maximum absorption wavelength by UV-visible spectrophotometric method; assay type: physicochemical; procedure, shortened: as §1
[22] = Drug uptake in human HeLa cells xenografted Balb/c nu/nu mouse kidney at 2 mg/kg, iv measured within 1 hr by fluorescence imaging analysis; assay type: ADME, organism-based; conditions: in vivo; procedure, shortened: as §4
[23] = Dark toxicity in human MCF7 cells assessed as reduction in cell viability after 3 hrs by MTT assay; assay type: cell-based

## COc1ccc(C2=[N+]3C(=Nc4c(-c5ccccc5)cc(-c5ccc(OC)cc5)n4[B-]3(F)F)C(c3ccccc3)=C2I)cc1
[1]
  Stabilty: Stable
[2]
  Drug uptake: Active
[3]
  Activity: 59300 M⁻¹ cm⁻¹
[4]
  Stabilty: Unstable
MCF7
  IC50: 100 nM
[5]
  Stabilty: Stable
HeLa [6]
  viability at 0.04 µM: 77.3%
HeLa [7]
  viability at 0.2 µM: 42.9%
HeLa [8]
  viability at 0.2 µM: 8.15%
[9]
  Drug uptake: Active
[10]
  fold change (FC): 7.3
HeLa [11]
  Activity: 10.31%
[12]
  Drug uptake: Active
HeLa [13]
  Activity: 20.46%
HeLa [14]
  Activity: 14.98%
[15]
  fold change (FC): 2.4
[16]
  IC50 at 3 h: > 50000 nM
HeLa [17]
  fold change (FC): 77
HeLa [18]
  Activity: Active
HeLa [19]
  IC50: 76 nM
[20]
  Stabilty: Unstable
[21]
  Activity: 678 nm
[22]
  Drug uptake: Active
[23]
  IC50 at 3 h: > 50000 nM

Source: ChEMBL document CHEMBL4725347, “Discovery of a Monoiodo Aza-BODIPY Near-Infrared Photosensitizer: in vitro and in vivo Evaluation for Photodynamic Therapy” (J Med Chem, 2020)
